# Test results reported in ChEMBL document CHEMBL3576795, “Neolignans and other metabolites from Ocotea cymosa from the Madagascar rain forest and their biological activities” (J Nat Prod, 2015).
# The source made the active and inactive calls. The calls are words filed in the database; no cut-off is given here.
# Assays:
# [1] = tested on: Plasmodium falciparum; assay: Antiplasmodium activity against Plasmodium falciparum Dd2; assay type: functional, organism-based
# Outline: (§1)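 Dd2 ring-stage cultures at 1% hematocrit and 1% parasitaemia were grown for 72 h at 37°C in 5.05% CO2/4.93% O2/90.2% N2 with increasing drug concentrations. Viability was read by SYBR Green I DNA quantitation in lysis buffer. IC50 was obtained by nonlinear regression and averaged over three independent runs, each in duplicate, ± S.E.M.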
# [2] = tested on: A2780; assay: Antiproliferative against human A2780 cells after 2 days by AlamarBlue assay; assay type: functional, cell-based
# [3] = tested on: Plasmodium falciparum; assay: Antiplasmodium activity against chloroquine-resistant intraerythrocytic stage of Plasmodium falciparum Dd2 assessed as parasite growth inhibition after 72 hrs by SYBR Green I staining-based assay; assay type: functional, organism-based; conditions: Dd2, 72 h; outline: as §1
# [4] = tested on: Aedes aegypti; assay: Insecticidal activity against Aedes aegypti assessed as mortality at 4 mg/ml after 3 days; assay type: functional; conditions: 72 h
# Outline: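 A DMSO master stock of 4000 ppm was diluted with 90:10 water:acetone and robotically dispensed into six replicate plates. Plates were infested with about 1-day-old Aedes aegypti larvae hatched overnight in water with liver powder. They were covered to limit drying, held at room temperature for 3 days, and each well was scored for mortality.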
# [5] = tested on: Plasmodium falciparum; assay: Antiplasmodium activity against chloroquine-sensitive Plasmodium falciparum PoW infected in human RBC assessed as parasite growth inhibition after 42 hrs by microculture radioisotope technique; assay type: functional, organism-based
# [6] = tested on: Plasmodium falciparum; assay: Antiplasmodium activity against chloroquine-resistant Plasmodium falciparum Dd2 infected in human RBC assessed as parasite growth inhibition after 42 hrs by microculture radioisotope technique; assay type: functional, organism-based; conditions: Dd2, 42 h
Compound,inhibition [2],IC50 [3],other results
C=CCC1(C(C)Cc2cc(OC)c(O)c(OC)c2)C=C2OCOC2=CC1=O (stereo not drawn),inactive,–,IC50 [1]: 42.1 µM
C=CC[C@@]12C[C@]3(OCOC3=CC1=O)[C@@H](C)[C@@H]2c1cc(OC)c2c(c1)OCO2,inactive,–,–
C=CC[C@@]12C[C@]3(OCOC3=CC1=O)[C@@H](C)[C@@H]2c1cc(O)c2c(c1)OCO2,inactive,42 µM,IC50 [1]: 28.4 µM
C=CC[C@@]12C[C@]3(OCOC3=CC1=O)[C@@H](C)[C@@H]2c1ccc2c(c1)OCO2,inactive,14.6 µM,mortality at 4000 µg/mL [4]: ≥ 80%
C=CC[C@]12C[C@@]3(OCOC3=CC1=O)[C@H](C)[C@@H]2c1cc(OC)c2c(c1)OCO2,inactive,4.1 µM,–
C=CCc1ccc(O[C@]23C[C@@H](CC=C)C(=O)C=C2OCO3)c(OC)c1,inactive,–,–
C=CCc1cc2c(c3c1O[C@H](c1ccc4c(c1)OCO4)[C@H]3C)OCO2,inactive,–,–
C=CCc1cc2c(cc1O[C@@H](C)Cc1cc(OC)c(OC)c(OC)c1)OCO2,inactive,–,mortality at 4000 µg/mL [4]: ≥ 80%
C=CC[C@@]12C[C@]3(OCOC3=CC1=O)[C@@H](C)[C@@H]2c1cc(OC)c(OC)c(OC)c1,inactive,–,–
C=CCc1cc(OC)c(O[C@]23C[C@@H](CC=C)C(=O)C=C2OCO3)c(OC)c1,inactive,–,–
C=CCC1(C(C)Cc2ccc(O)c(OC)c2)C=C2OCOC2=CC1=O (stereo not drawn),inactive,–,–
C=CCc1cc(OC)c(O[C@@H](C)Cc2cc(OC)c(OC)c(OC)c2)c(OC)c1,inactive,3.3 µM,IC50 [1]: 3.1 µM
C/C=C/c1cc(OC)c(OC(C)Cc2cc(OC)c(OC)c(OC)c2)c(OC)c1 (stereo not drawn),–,–,IC50 [5]: 12.4 µM; IC50 [6]: 14.9 µM
C=CC[C@]12C[C@@]3(OCOC3=CC1=O)[C@H](C)[C@@H]2c1cc(OC)c(OC)c(OC)c1,inactive,7.7 µM,IC50 [1]: 40.5 µM
C=CCC1(C(C)Cc2cc(OC)c(OC)c(OC)c2)C=C2OCOC2=CC1=O (stereo not drawn),inactive,–,–
C=CCC1(C(C)Cc2ccc(OC)c(OC)c2)C=C2OCOC2=CC1=O (stereo not drawn),inactive,–,–
C[C@@H]1CC[C@H]2[C@@H](C)C(=O)O[C@@H]3O[C@@]4(C)CC[C@@H]1[C@]32OO4 [ARTEMISININ],–,0.00082 µM,–
C=CCc1cc2c(c3c1O[C@H](c1cc(OC)c(OC)c(OC)c1)[C@H]3C)OCO2 (relative stereo),inactive,0.45 µM,IC50 [1]: 4.7 µM; mortality at 4000 µg/mL [4]: ≥ 80%
